# Experiments:
# [1] = molecular target: Serine/threonine-protein kinase Nek1 (Homo sapiens) (UniProt Q96PY6); experiment: Inhibition of wild-type human partial length NEK1 (M1 to K278 residues) expressed in Escherichia coli BL21 assessed as residual activity at 1000 nM after 30 mins by Kinomescan method relative to control
# [2] = molecular target: 3-phosphoinositide-dependent protein kinase 1 (Homo sapiens) (UniProt O15530); experiment: Inhibition of wild-type human full length PDPK1 (M1 to Q556 residues) expressed in Escherichia coli BL21 assessed as residual activity at 1000 nM after 30 mins by Kinomescan method relative to control
# Summary of the method: (§1)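 Single-concentration screen at 1 µM across a 456-kinase KINOMEscan panel. The read-out is Percent Control for each kinase.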
# [3] = molecular target: Activin receptor type-2A (Homo sapiens) (UniProt P27037); experiment: Inhibition of wild-type human ACVR2A (V171 to T499 residues) expressed in Escherichia coli BL21 assessed as residual activity at 1000 nM after 30 mins by Kinomescan method relative to control
# Summary of the method: (§2)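 Single-point screen at a fixed 1 µM, run within a 456-kinase DiscoveRx KINOMEscan panel. Each kinase's read-out is Percent Control, i.e. signal relative to a control without compound. Hits were scored by a Percent Control < 35 cut-off, and an S(35) selectivity score was calculated across the non-mutant kinases.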
# [4] = molecular target: Macrophage colony-stimulating factor 1 receptor (Homo sapiens) (UniProt P07333); experiment: Inhibition of wild-type human partial length autoinhibited CSF1R (Y538 to S939 residues) expressed in HEK293 cells assessed as residual activity at 1000 nM after 30 mins by Kinomescan method relative to control; assay type: cell-based
# [5] = molecular target: Calcium/calmodulin-dependent protein kinase type 1G (Homo sapiens) (UniProt Q96NX5); experiment: Inhibition of wild-type human partial length CAMK1G (M1 to A342 residues) expressed in Escherichia coli BL21 assessed as residual activity at 1000 nM after 30 mins by Kinomescan method relative to control
# [6] = molecular target: Protein kinase C iota type (Homo sapiens) (UniProt P41743); experiment: Inhibition of wild-type human partial length PRKCI (H215 to V587 residues) expressed in HEK293 cells assessed as residual activity at 1000 nM after 30 mins by Kinomescan method relative to control; assay type: cell-based
# [7] = molecular target: Myotonin-protein kinase (Homo sapiens) (UniProt Q09013); experiment: Inhibition of wild-type human partial length DMPK (V47 to V415 residues) expressed in Escherichia coli BL21 assessed as residual activity at 1000 nM after 30 mins by Kinomescan method relative to control
# [8] = molecular target: Cyclin-dependent kinase 17 (Homo sapiens) (UniProt Q00537); experiment: Inhibition of wild-type human full length PCTK2 (M1 to F523 residues) expressed in Escherichia coli BL21 assessed as residual activity at 1000 nM after 30 mins by Kinomescan method relative to control; summary of the method: as §1
# [9] = molecular target: Ribosomal protein S6 kinase alpha-4 (Homo sapiens) (UniProt O75676); experiment: Inhibition of wild-type human partial length N-terminal RPS6KA4 kinase domain 1 expressed in Escherichia coli BL21 assessed as residual activity at 1000 nM after 30 mins by Kinomescan method relative to control
# [10] = molecular target: Transient receptor potential cation channel subfamily M member 6 (Homo sapiens) (UniProt Q9BX84); experiment: Inhibition of wild-type human partial length TRPM6 (Q1723 to I1998 residues) expressed in HEK293 cells assessed as residual activity at 1000 nM after 30 mins by Kinomescan method relative to control; assay type: cell-based
# [11] = molecular target: G protein-coupled receptor kinase 3 (Homo sapiens) (UniProt P35626); experiment: Inhibition of wild-type human full length GRK3 (M1 to L688 residues) expressed in HEK293 cells assessed as residual activity at 1000 nM after 30 mins by Kinomescan method relative to control; assay type: cell-based; summary of the method: as §1
# [12] = molecular target: Ribosomal protein S6 kinase alpha-3 (Homo sapiens) (UniProt P51812); experiment: Inhibition of wild-type human partial length N-terminal RSK3 kinase domain 1 (M1 to Q385 residues) expressed in Escherichia coli BL21 assessed as residual activity at 1000 nM after 30 mins by Kinomescan method relative to control
# [13] = molecular target: Citron Rho-interacting kinase (Homo sapiens) (UniProt O14578); experiment: Inhibition of wild-type human partial length CIT (M68 to E432 residues) expressed in Escherichia coli BL21 assessed as residual activity at 1000 nM after 30 mins by Kinomescan method relative to control
# [14] = tested on: Tyrosine-protein kinase ABL1 (Homo sapiens), P00519 [M351T]; experiment: Inhibition of human phosphorylated ABL1 M351T mutant (S229 to K512 residues) expressed in HEK293 cells assessed as residual activity at 1000 nM after 30 mins by Kinomescan method relative to control; assay type: cell-based; summary of the method: as §2
# [15] = molecular target: NUAK family SNF1-like kinase 2 (Homo sapiens) (UniProt Q9H093); experiment: Inhibition of wild-type human partial length SNARK (P22 to A333 residues) expressed in HEK293 cells assessed as residual activity at 1000 nM after 30 mins by Kinomescan method relative to control; assay type: cell-based
# [16] = molecular target: Serine/threonine-protein kinase MRCK gamma (Homo sapiens) (UniProt Q6DT37); experiment: Inhibition of wild-type human partial length DMPK2 (S46 to S408 residues) expressed in Escherichia coli BL21 assessed as residual activity at 1000 nM after 30 mins by Kinomescan method relative to control
# [17] = molecular target: Mitogen-activated protein kinase kinase kinase 11 (Homo sapiens) (UniProt Q16584); experiment: Inhibition of wild-type human partial length MLK3 (I77 to W399 residues) expressed in Escherichia coli BL21 assessed as residual activity at 1000 nM after 30 mins by Kinomescan method relative to control
# [18] = molecular target: Serine/threonine-protein kinase TBK1 (Homo sapiens) (UniProt Q9UHD2); experiment: Inhibition of wild-type human full length TBK1 (M1 to L729 residues) expressed in HEK293 cells assessed as residual activity at 1000 nM after 30 mins by Kinomescan method relative to control; assay type: cell-based
# [19] = molecular target: Ephrin type-B receptor 4 (Homo sapiens) (UniProt P54760); experiment: Inhibition of wild-type human partial length EPHB4 (H585 to G892 residues) expressed in Escherichia coli BL21 assessed as residual activity at 1000 nM after 30 mins by Kinomescan method relative to control
# [20] = molecular target: Serine/threonine-protein kinase Sgk3 (Homo sapiens) (UniProt Q96BR1); experiment: Inhibition of wild-type human partial length SGK3 (M119 to L496 residues) expressed in HEK293 cells assessed as residual activity at 1000 nM after 30 mins by Kinomescan method relative to control; assay type: cell-based
# [21] = molecular target: Mitogen-activated protein kinase kinase kinase kinase 5 (Homo sapiens) (UniProt Q9Y4K4); experiment: Inhibition of wild-type human partial length MAP4K5 (M1 to P297 residues) expressed in Escherichia coli BL21 assessed as residual activity at 1000 nM after 30 mins by Kinomescan method relative to control
# [22] = molecular target: Serine/threonine-protein kinase Nek10 (Homo sapiens) (UniProt Q6ZWH5); experiment: Inhibition of wild-type human partial length NEK10 (L488 to R809 residues) expressed in HEK293 cells assessed as residual activity at 1000 nM after 30 mins by Kinomescan method relative to control; assay type: cell-based
# Chain of Serine/threonine-protein kinase Nek10 (Homo sapiens) (Q6ZWH5 whole entry, the tested form may be a part): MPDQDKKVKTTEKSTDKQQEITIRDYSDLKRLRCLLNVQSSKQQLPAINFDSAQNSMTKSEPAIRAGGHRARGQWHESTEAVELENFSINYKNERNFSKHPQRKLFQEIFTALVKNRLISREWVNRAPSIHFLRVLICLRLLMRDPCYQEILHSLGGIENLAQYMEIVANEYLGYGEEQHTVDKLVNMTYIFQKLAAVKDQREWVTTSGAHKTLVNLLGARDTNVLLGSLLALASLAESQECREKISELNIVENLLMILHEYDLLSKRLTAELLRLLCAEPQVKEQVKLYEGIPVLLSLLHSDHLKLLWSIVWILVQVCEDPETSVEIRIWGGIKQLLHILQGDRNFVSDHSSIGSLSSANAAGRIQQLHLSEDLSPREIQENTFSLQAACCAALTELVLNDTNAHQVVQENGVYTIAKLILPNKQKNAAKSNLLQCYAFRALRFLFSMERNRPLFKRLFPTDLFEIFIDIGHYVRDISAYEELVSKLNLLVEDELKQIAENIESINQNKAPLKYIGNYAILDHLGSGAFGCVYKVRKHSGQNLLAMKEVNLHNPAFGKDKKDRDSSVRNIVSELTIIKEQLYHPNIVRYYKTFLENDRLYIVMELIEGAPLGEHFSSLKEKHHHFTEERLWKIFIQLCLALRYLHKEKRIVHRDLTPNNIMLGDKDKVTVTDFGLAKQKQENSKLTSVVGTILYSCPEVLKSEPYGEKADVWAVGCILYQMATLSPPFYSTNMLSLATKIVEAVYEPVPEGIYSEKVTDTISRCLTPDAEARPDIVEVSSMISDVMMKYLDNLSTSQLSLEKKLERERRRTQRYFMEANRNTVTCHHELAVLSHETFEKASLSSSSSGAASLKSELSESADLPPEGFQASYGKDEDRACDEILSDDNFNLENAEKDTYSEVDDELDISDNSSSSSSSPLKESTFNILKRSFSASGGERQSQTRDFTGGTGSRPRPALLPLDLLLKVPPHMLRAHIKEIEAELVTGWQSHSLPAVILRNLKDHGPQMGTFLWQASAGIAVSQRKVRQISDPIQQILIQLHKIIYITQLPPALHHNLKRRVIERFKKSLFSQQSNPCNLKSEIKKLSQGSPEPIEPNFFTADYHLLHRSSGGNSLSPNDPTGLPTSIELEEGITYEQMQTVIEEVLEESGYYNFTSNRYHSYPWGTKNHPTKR
# Chain of Ribosomal protein S6 kinase alpha-3 (Homo sapiens) (P51812 whole entry, the tested form may be a part): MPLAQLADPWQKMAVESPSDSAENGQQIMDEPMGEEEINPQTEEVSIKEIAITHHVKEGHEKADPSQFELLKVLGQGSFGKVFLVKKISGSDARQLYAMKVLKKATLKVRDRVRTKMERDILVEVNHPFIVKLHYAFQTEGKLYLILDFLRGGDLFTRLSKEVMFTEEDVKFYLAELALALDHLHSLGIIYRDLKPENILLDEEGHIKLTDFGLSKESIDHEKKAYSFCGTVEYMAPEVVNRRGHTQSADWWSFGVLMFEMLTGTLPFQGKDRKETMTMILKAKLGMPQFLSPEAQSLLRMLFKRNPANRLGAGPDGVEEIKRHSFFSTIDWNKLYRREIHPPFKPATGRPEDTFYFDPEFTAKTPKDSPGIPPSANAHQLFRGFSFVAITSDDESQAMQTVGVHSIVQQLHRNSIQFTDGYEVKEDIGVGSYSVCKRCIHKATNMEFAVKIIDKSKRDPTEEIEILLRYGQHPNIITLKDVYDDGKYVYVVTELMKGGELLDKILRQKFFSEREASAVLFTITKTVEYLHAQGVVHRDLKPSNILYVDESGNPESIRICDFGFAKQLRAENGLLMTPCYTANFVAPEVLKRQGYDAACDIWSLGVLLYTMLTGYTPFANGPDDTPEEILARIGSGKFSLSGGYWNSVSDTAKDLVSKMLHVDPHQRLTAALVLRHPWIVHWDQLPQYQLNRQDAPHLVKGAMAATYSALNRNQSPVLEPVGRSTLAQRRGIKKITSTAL
# Chain of Serine/threonine-protein kinase TBK1 (Homo sapiens) (Q9UHD2 whole entry, the tested form may be a part): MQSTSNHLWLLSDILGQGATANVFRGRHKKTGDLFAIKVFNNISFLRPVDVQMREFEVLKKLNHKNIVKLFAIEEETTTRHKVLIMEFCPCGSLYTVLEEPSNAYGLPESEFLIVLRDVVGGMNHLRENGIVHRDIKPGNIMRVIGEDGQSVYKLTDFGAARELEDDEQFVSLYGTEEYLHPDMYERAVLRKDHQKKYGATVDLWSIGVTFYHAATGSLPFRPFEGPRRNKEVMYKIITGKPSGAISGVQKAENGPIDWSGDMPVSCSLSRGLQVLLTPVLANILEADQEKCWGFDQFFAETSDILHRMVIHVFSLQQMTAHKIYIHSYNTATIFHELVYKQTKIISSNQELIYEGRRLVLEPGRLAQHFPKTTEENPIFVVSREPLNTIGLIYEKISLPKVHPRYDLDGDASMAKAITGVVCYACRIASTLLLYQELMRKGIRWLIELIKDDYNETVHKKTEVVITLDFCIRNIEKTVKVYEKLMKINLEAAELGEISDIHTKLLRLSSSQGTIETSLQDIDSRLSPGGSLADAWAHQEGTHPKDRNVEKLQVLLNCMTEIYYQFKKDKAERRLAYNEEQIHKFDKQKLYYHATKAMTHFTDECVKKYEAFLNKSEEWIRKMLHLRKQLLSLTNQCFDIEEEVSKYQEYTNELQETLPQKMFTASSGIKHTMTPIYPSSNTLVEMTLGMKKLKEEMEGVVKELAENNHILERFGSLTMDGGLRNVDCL
# Chain of Ribosomal protein S6 kinase alpha-4 (Homo sapiens) (O75676 whole entry, looked up, the tested form may be a part): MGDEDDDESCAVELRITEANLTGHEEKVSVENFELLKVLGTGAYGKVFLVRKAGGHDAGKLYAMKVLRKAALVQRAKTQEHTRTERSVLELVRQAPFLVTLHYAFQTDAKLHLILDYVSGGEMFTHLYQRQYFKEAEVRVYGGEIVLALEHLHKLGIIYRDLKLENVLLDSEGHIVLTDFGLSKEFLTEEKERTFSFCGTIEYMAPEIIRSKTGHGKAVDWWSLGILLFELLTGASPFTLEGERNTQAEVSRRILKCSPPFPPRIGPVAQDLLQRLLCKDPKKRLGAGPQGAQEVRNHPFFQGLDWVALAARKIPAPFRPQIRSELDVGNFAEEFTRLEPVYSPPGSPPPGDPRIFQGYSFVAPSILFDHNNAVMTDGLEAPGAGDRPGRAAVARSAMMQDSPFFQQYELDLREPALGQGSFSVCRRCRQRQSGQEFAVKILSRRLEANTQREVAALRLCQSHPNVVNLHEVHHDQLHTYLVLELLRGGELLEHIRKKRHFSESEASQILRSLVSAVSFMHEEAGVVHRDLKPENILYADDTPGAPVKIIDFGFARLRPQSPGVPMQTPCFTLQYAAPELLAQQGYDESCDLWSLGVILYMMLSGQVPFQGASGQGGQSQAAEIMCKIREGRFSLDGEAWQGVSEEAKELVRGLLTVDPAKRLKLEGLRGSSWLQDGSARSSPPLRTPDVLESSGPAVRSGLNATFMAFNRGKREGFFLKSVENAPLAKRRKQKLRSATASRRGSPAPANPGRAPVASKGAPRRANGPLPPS
# Chain of Serine/threonine-protein kinase Sgk3 (Homo sapiens) (Q96BR1 whole entry, the tested form may be a part): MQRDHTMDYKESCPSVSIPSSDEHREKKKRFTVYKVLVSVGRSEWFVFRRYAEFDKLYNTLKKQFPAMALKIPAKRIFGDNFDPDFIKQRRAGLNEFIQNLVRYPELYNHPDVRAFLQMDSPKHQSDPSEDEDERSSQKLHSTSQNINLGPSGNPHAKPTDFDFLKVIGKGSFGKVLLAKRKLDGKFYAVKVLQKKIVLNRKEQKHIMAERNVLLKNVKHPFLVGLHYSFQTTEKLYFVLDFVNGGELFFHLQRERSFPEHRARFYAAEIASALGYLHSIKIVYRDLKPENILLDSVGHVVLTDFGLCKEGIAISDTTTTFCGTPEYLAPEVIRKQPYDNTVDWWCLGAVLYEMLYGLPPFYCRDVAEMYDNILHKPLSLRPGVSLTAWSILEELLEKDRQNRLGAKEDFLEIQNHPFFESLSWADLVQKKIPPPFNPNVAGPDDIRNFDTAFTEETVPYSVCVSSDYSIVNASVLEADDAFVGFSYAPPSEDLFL
# Chain of Ephrin type-B receptor 4 (Homo sapiens) (P54760 whole entry, the tested form may be a part): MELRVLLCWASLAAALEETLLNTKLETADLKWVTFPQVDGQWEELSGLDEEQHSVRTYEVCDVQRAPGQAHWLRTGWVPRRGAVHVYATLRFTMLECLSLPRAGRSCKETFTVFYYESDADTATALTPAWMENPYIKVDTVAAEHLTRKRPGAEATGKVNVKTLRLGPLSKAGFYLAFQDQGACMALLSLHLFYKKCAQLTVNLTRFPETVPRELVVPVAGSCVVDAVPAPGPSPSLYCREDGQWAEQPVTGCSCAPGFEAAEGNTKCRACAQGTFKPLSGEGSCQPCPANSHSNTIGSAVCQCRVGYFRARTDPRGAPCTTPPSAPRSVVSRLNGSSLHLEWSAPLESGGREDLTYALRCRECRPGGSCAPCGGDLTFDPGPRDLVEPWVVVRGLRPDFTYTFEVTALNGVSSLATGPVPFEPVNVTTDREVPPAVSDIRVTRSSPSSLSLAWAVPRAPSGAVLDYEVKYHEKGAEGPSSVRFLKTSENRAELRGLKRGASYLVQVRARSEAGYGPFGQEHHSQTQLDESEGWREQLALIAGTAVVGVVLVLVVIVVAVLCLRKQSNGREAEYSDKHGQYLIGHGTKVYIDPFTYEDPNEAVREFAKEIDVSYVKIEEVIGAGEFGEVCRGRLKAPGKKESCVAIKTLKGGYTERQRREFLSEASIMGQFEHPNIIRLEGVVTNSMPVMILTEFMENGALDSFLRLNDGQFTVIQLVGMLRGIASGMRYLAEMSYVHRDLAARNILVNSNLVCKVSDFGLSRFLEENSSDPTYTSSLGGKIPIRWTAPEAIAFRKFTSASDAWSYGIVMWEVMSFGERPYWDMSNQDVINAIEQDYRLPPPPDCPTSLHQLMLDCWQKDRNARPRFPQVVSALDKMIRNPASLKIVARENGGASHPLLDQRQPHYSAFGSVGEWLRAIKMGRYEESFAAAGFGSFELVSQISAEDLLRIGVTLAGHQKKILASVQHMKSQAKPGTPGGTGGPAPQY
compound,measurement,setting,value
COc1cc(OC)c(Cl)c(N2Cc3cnc(Nc4ccc(F)cc4)nc3N(C3CCN(C(=O)/C=C/CN(C)C)CC3)C2=O)c1Cl,Activity,[1],73%
same,Activity,[2],67%
same,Activity,[3],99%
same,Activity,[4],74%
same,Activity,[5],100%
same,Activity,[6],100%
same,Activity,[7],100%
same,Activity,[8],90%
same,Activity,[9],97%
same,Activity,[10],100%
same,Activity,[11],100%
same,Activity,[12],97%
same,Activity,[13],99%
same,Activity,[14],47%
same,Activity,[15],89%
same,Activity,[16],100%
same,Activity,[17],83%
same,Activity,[18],92%
same,Activity,[19],100%
same,Activity,[20],87%
same,Activity,[21],82%
same,Activity,[22],86%
